The list is not random: actives were taken first. Their share in the collection is about 1.8%.
CHRM4 agonist: agonists of human muscarinic M4 receptor (CHRM4); AID 624127; 360,000 compounds, 0.14% hits; activation, % at 3 µM; CHO-K1 hM4/Gqi5, Fluo-8 calcium fluorescence; vehicle 0%, full acetylcholine response 100%; P08173;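 active means activation above the run mean over all test wells plus 3 SD, cut at about 32% in these data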;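 further: peak over basal fluorescence ratio per well then scaled between controls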
CHRM4 antagonist: CHRM4 antagonism in calcium assay; P08173; CHO-hM4 cells, ACh EC80, Fluo-8 calcium fluorescence; inhibition, % at 3 µM; 360,000 compounds, 0.73% hits; AID 624125;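 active means inhibition above its plate's cutoff, the mean inhibition of sample wells plus 3 SD, cut at about 27% in these data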
CHRM5 PAM: CHRM5 positive allosteric modulation | AID 624038 | P08912 | CHO-K1 hM5, Fluo-8 calcium, ACh EC20 PAM; 0% = ACh EC20, 100% = ACh EC100 | activation, % at 3 µM | 360,000 compounds, 0.3% hits;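 active means activation above the run cutoff, the mean activation of all test compounds plus 3 SD, cut at about 18% in these data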
Target sequence (P08912 whole entry, looked up): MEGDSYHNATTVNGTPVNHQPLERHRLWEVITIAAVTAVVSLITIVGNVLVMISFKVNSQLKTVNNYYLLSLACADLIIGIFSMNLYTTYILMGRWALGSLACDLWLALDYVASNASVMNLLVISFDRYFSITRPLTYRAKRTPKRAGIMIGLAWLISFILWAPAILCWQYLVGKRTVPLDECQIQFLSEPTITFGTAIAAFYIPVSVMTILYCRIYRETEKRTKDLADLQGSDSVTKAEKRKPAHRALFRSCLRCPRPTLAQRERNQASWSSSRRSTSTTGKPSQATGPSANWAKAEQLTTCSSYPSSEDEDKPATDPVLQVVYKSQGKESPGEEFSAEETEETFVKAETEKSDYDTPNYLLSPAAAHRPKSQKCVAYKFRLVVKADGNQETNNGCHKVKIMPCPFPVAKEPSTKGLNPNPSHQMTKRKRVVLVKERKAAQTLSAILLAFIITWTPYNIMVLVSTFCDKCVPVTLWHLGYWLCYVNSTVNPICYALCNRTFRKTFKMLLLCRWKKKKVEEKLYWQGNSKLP
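System: CHO-K1 hM5 cells. Reagent: acetylcholine, EC20 level. Compound dosing: single dose, 3 µM nominal final test concentration. Timing: Post-acetylcholine fluorescence recording 140 s. Detection: Fluo-8 calcium fluorescence. Read-out: % activation, ACh-normalized. Benchmarks: ACh EC20 and EC100 wells. Repeats: singlicate, one well per test compound.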
M5 ag: agonists of human muscarinic M5 receptor (CHRM5); P08912; activation, % at 3 µM; 360,000 compounds, 0.19% hits; AID 624037; CHO-K1 hM5 cells, Fluo-8 calcium fluorescence; 0% DMSO wells, 100% maximal acetylcholine response;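 active means activation above the run's mean over test compounds plus 3 SD, cut at about 23% in these data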;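 further: signal is peak over basal fluorescence ratio across the kinetic read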
M5 antag: blocks acetylcholine activation of human M5 receptor; P08912; CHO-hM5 cells, Fluo-8 calcium fluorescence, ACh EC80; inhibition, % at 3 µM; 360,000 compounds, 0.59% hits;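 active means inhibition above a per-plate cutoff, the mean of that plate's test compounds plus 3 SD, cut at about 27% in these data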
M4 PAM: positive allosteric modulators of human muscarinic M4 receptor; CHO-K1 hM4/Gqi5, Fluo-8 calcium fluorescence, ACh EC20; 0% = ACh EC20, 100% = maximal ACh; activation, % at 3 µM; 360,000 compounds, 0.4% hits;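 active means activation above its plate's cutoff, the mean activation of sample wells plus 3 SD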
A number is an active result; 0 = inactive; - = not tested or not shown; ! = a repeat was not active.

SMILES | CHRM4 agonist | CHRM4 antagonist | CHRM5 PAM | M5 ag | M5 antag | M4 PAM
COC(=O)C1=C(c2ccccc2)C[C@@H]2CC[C@H]1N2C | 0 | 0 | 0 | 0 | 62.7 | 0
S=C1NCCN1 | 0 | 30 | 0 | 0 | 0 | 0
CCCC[n+]1cc(/N=C(\[O-])OC)on1 | 0 | 0 | 36 | 0 | 0 | 0
CS(=O)(=O)c1ccc(C2=C(CNC(=O)c3ccc([N+](=O)[O-])cc3)[C@H]3CC[C@@H](C2)N3CCOc2ccccc2)cc1 | 0 | 0 | 0 | 0 | 0 | 0
C[N+]1(C)[C@@H]2CC[C@H]1CC(OC(=O)[C@@H](CO)c1ccccc1)C2 (stereo partly drawn) | 0 | 99 | 0 | 0 | 99 | 0
CC[N+]12CCC(CC1)C(=C(c1ccccc1)c1ccccc1)C2 | 0 | 97 | 0 | 0 | 99 | 0
CC(C)COC(=O)N1Cc2ccccc2-n2nncc2C1 | 0 | 0 | 0 | 0 | 0 | 0
C[N+]1(C)C2CC[C@H]1CC(OC(=O)C(CO)c1ccccc1)C2 (stereo partly drawn) | 0 | 99 | 0 | 0 | 99 | 0
O=C(Nc1ccc(C(=O)O)cc1)Oc1ccc(N(CCCl)CCCl)cc1 | 0 | 0 | 0 | 0 | 0 | 0
CCN1CCN(CC(c2ccccc2)c2ccccc2)CC1 | 0 | 0 | 0 | 0 | 35.8 | 0
Clc1ccccc1CNC1CN2CCC1CC2 (stereo not drawn) | 0 | 0 | 0 | 0 | 32.4 | 0
O=[N+]([O-])c1ccc(-[n+]2c(-c3ccccc3)cc(-c3ccccc3)cc2-c2ccccc2)cc1 | 0 | 40 | 0 | 0 | 0 | 0
O=C(/C=C/c1ccccc1)N1Cc2ccccc2-n2nncc2C1 | 0 | 0 | 0 | 0 | 0 | 0
Cc1nc2ccccc2c(=O)n1-c1c(Cl)cccc1Cl | 0 | 0 | 0 | 0 | 0 | 0
CC1(C)CSC(=NCc2ccccc2)N1 | 64.1 | 0 | 0 | 26.0 | 0 | 0
CCOc1cccc(CNCCc2c(C)[nH]c3ccc(OC(F)(F)F)cc23)c1O | 43 | 29 | 0 | 24 | 42 | 0
Cc1ccc(-c2cc(-c3ccc(C)cc3)[n+](-c3ccc(C(=O)O)cc3)c(-c3ccc(C)cc3)c2)cc1 | 0 | 0 | 0 | 0 | 0 | 0
OC(c1cccc(Cl)c1)(c1cccc(Cl)c1)C1CN2CCC1CC2 (stereo not drawn) | 0 | 94 | 0 | 0 | 99 | 0
O=P(/C=C1\OCc2ccccc21)(Oc1ccccc1)Oc1ccccc1 | 0 | 0 | 0 | 0 | 0 | 0
CC(C)NC(=O)Cn1cc(C(=O)c2ccccc2F)c2ccccc21 | 0 | 0 | 0 | 0 | 0 | 27
C[C@H]1OC[C@@H](C[N+](C)(C)C)O1 | 98 | 73 | 0 | 107 | 96 | 0
O=c1[nH]c2ccccc2n1C1CCN(C(c2cc3ccccc3o2)c2nnnn2-c2ccc3c(c2)OCCO3)CC1 (stereo not drawn) | 0 | 0 | 0 | 0 | 0 | 0
CC(C)C(O)(C(=O)OCC1=CCN2CCC(O)C12)C(C)O (stereo not drawn) | 0 | 0 | 0 | 0 | 0 | 0
CCc1ccc(-n2c(O)c(/C=N/N3CCCCC3c3cccnc3)c(=O)[nH]c2=O)cc1 (stereo not drawn) | 0 | 0 | 19 | 0 | 0 | 0
COC(=O)C1=C(c2ccc(F)cc2OCc2ccccc2)C[C@@H]2CC[C@H]1N2C(=O)N1CCC(C)CC1 | 0 | 38.0 | 0 | 0 | 0 | 0
SMILES | CHRM4 agonist | CHRM4 antagonist | CHRM5 PAM | M5 ag | M5 antag | M4 PAM
Clc1ccc(C[n+]2c(-c3ccccc3)cc(-c3ccccc3)cc2-c2ccccc2)cc1 | 0 | 31 | 0 | 0 | 0 | 0
NC(Cc1ccc(F)cc1)c1csc(Nc2ncccn2)n1 (stereo not drawn) | 0 | 0 | 0 | 0 | 0 | 0
CCOC(C(=O)OCCC[N+](C)(CC)CC)(c1ccccc1)c1ccccc1 | 0 | 0 | 0 | 0 | 55 | 0
CCC(c1nnnn1Cc1ccccc1)N1CCC2(CC1)C(=O)NCN2c1ccccc1 (stereo not drawn) | 0 | 0 | 0 | 0 | 0 | 0
COC(=O)C1=C(C)NC(=S)NC1c1ccc(N(CCCl)CCCl)cc1Cl (stereo not drawn) | 0 | 0 | 18.2 | 0 | 0 | 0
COC(=O)[C@@H]1N=C(c2ccc(OC)cc2)O[C@]12C(=O)N(Cc1ccccc1)c1ccccc12 | 0 | 0 | 0 | 0 | 0 | 0
CC(C)(C)n1nnnc1C(c1cccs1)N1CCC2(CC1)C(=O)NCN2c1ccccc1 (stereo not drawn) | 0 | 0 | 0 | 0 | 0 | 0
ClC1C(Cl)C(Cl)C(Cl)C(Cl)C1Cl (stereo not drawn) | 0 | 0 | 0 | 84! | 35! | 0
COC(=O)[C@@H]1N=C(c2ccc(OC)cc2)O[C@]12C(=O)N(Cc1ccc(OC)cc1)c1ccccc12 | 0 | 0 | 0 | 0 | 0 | 0
C#CC[N+]1(C)[C@@H]2CC[C@H]1CC(OC(=O)C(CO)c1ccccc1)C2 (stereo partly drawn) | 0 | 99 | 0 | 0 | 98 | 0
C[C@]12C[C@H](O)[C@@H](O)C[C@@H]1CC[C@@H]1[C@@H]2CC[C@]2(C)C(=O)CC[C@@H]12 | 0 | 0 | 0 | 0 | 0 | 0
O=c1[nH]c(=S)n(-c2ccccc2)c(O)c1/C=N/N1CCCCC1c1cccnc1 (stereo not drawn) | 0 | 0 | 0 | 0 | 0 | 0
Clc1ccc2c(c1)C(OC1CN3CCC1CC3)c1ccccc1CS2 (stereo not drawn) | 0 | 99 | 0 | 0 | 99 | 0
O=C(O)C(O)(c1ccccc1)C1CCCCC1 (stereo not drawn) | 0 | 0 | 0 | 0 | 0 | 0
CCOC(=O)C(O)(c1ccc(NC(=S)NC(=O)c2ccc(Cl)cc2Cl)c(C)c1)C(F)(F)F (stereo not drawn) | 40 | 31 | 0 | 0 | 37 | 0
N#CC12c3ccccc3C(=O)N1Cc1cnnn1-c1ccccc12 (stereo not drawn) | 0 | 0 | 0 | 0 | 0 | 0
CC(C)(C)c1ccc(C(=O)C2CCCN(Cc3ccon3)C2)cc1 (stereo not drawn) | 0 | 0 | 0 | 0 | 0 | 0
CC(CC(C)(C)N1CC1)=NNC(=O)Nc1cccc2ccccc12 | 0 | 0 | 0 | 0 | 0 | 0
Cc1[nH]c2ccc(OC(F)(F)F)cc2c1CCNCc1ccc(Cl)cc1 | 0 | 0 | 0 | 0 | 0 | 0
Nc1cccc(SC2CC(=O)N(c3ccc(Cl)cc3C(=O)c3ccccc3)C2=O)c1 (stereo not drawn) | 0 | 0 | 0 | 0 | 27 | 0

Assay outcomes: PubChem BioAssay, The Scripps Research Institute Molecular Screening Center
